Laboratory results from the RNAGym collection of RNA variant scans (doi:10.1126/science.aae0568).
Variants at the floor of the assay were thinned out.

B1: tRNA (parent)
chain: GUUCCGUUGGCGUAAUGGUAACGCGUCUCCCUCCUAAGGAGAAGACUGCGGGUUCGAGUCCCGUACGGAACG

Variants of: B1
Assay: yeast fitness relative to wild type (ratio to wild type); higher = fitter; tRNA-Arg(CCU), competitive growth, 37 C, YPD
Outline: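 Genotype frequency changes were the basis for Darwinian fitness relative to wild type. The frequencies came from 100-nucleotide paired-end sequencing of gene amplicons from the start population and each end population of pooled yeast strains with tRNA-Arg(CCU) gene variants at the native locus. Competition ran in YPD at 37°C for 24 hours in six replicates, genotypes needed ≥ 100 starting reads, and estimates < 0.5 were set to 0.5.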

Row | Variant | yeast fitness
1 | GUUCCGUUGGCGUAAUGGUAACGCGUAUCCCUCCUAAGGAGAAGACUGCGGGUUCGAGUGCCGUACGGAACG [C27A C60G] | 0.657
2 | GUUCCGUUGGCGUAAUGGUAACGCGUAUCCCUCCUAAGGAGAAGACUGCGGGUUCGAGUCGCGUACGGAACG [C27A C61G] | 0.665
3 | GUUCCGUUGGCGUAAUGGUAACGCGUAUCCCUCCUAAGGAGAAGACUGCGGGUUCGAGUCUCGUACGGAACG [C27A C61U] | 0.891
4 | GUUCCGUUGGCGUAAUGGUAACGCGUAUCCCUCCUAAGGAGAAGACUGCGGGUUCGAGUCUCGUACGCAACG [C27A C61U G68C] | ≤ 0.5
5 | GUUCCGUUGGCGUAAUGGUAACGCGUAUCCCUCCUAAGGAGAAGACUGCGGGUUCGAGUCCAGUACGGAACG [C27A C62A] | 0.699
6 | GUUCCGUUGGCGUAAUGGUAACGCGUAUCCCUCCUAAGGAGAAGACUGCGGGUUCGAGUCCUGUCCGGAACG [C27A C62U A65C] | 0.63
7 | GUUCCGUUGGCGUAAUGGUAACGCGUAUCCCUCCUAAGGAGAAGACUGCGGGUUCGAGUCCCGUAAGGAACG [C27A C66A] | 0.565
8 | GUUCCGUUGGCGUAAUGGUAACGCGUAUCCCUCCUAAGGAGAAGACUGCGGGUUCGAGUCCCGUAGGGAACG [C27A C66G] | 0.673
9 | GUUCCGUUGGCGUAAUGGUAACGCGUAUCCCUCCUAAGGAGAAGACUGCGGGUUCGAGUCCCGUAUGGAACG [C27A C66U] | 0.868
10 | GUUCCGUUGGCGUAAUGGUAACGCGUAUCCCUCCUAACGUGAAGACUGCGGGAUCGAGUCCCGUACGGAACG [C27A G38C A40U U53A] | ≤ 0.5
11 | GUUCCGUUGGCGUAAUGGUAACGCGUAUCCCUCCUAACGAGAAGACUGCGGGUUCGAGUCCCGUACGUAACG [C27A G38C G68U] | ≤ 0.5
12 | GUUCCGUUGGCGUAAUGGUAACGCGUAUCCCUCCUAAGCAGAAGACUGCGGGUUCGUGUCCCGUACGGAACG [C27A G39C A57U] | ≤ 0.5
13 | GUUCCGUUGGCGUAAUGGUAACGCGUAUCCCUCCUAAGCAGAAGACUGCGGGUUGGAGUCCCGUACGGAACG [C27A G39C C55G] | ≤ 0.5
14 | GUUCCGUUGGCGUAAUGGUAACGCGUAUCCCUCCUAAGGAAAAGUCUGCGGGUUCGAGGCCCGUACGGAACG [C27A G41A A45U U59G] | ≤ 0.5
15 | GUUCCGUUGGCGUAAUGGUAACGCGUAUCCCUCCUAAGGAAAAGACAGCGGGUUCGAGUCCCGUACGGAACG [C27A G41A U47A] | ≤ 0.5
16 | GUUCCGUUGGCGUAAUGGUAACGCGUAUCCCUCCUAAGGAAAAGACAGCGGGUUCGAGUCCCGUACGGUACG [C27A G41A U47A A69U] | ≤ 0.5
17 | GUUCCGUUGGCGUAAUGGUAACGCGUAUCCCUCCUAAGGACACGACUGCGGGUUCGAGUCCCGUACGGAACG [C27A G41C A43C] | 0.504
18 | GUUCCGUUGGCGUAAUGGUAACGCGUAUCCCUCCUAAGGACACGUCUGCGGGUUCGAGUCCCGUACGGAACG [C27A G41C A43C A45U] | ≤ 0.5
19 | GUUCCGUUGGCGUAAUGGUAACGCGUAUCCCUCCUAAGGACACGACUGCGGGUUCGAGUCCCGUACGGUACG [C27A G41C A43C A69U] | ≤ 0.5

Row | Variant | yeast fitness
20 | GUUCCGUUGGCGUAAUGGUAACGCGUAUCCCUCCUAAGGAGAAAACUGCGGGUUCGAGUCCCGUACGGCACG [C27A G44A A69C] | ≤ 0.5
21 | GUUCCGUUGGCGUAAUGGUAACGCGUAUCCCUCCUAAGGAGAACACUGCGAGUUCGAGUCCCGUACGGAACG [C27A G44C G51A] | ≤ 0.5
22 | GUUCCGUUGGCGUAAUGGUAACGCGUAUCCCUCCUAAGGAGAACACUGCGGGUUCGAGACCCGUACGGAACG [C27A G44C U59A] | ≤ 0.5
23 | GUUCCGUUGGCGUAAUGGUAACGCGUAUCCCUCCUAAGGAGAAGACUACGGGUUCGAGUCCCGUACGGAACG [C27A G48A] | 0.995
24 | GUUCCGUUGGCGUAAUGGUAACGCGUAUCCCUCCUAAGGAGAAGACUGCAGGUUCGAGUCCCGUACGGAACG [C27A G50A] | 0.848
25 | GUUCCGUUGGCGUAAUGGUAACGCGUAUCCCUCCUAAGGAGAAGACUGCCGGUUCGAGUCCCGUACGGAACG [C27A G50C] | 0.721
26 | GUUCCGUUGGCGUAAUGGUAACGCGUAUCCCUCCUAAGGAGAAGACUGCGAGUUCGAGUCCCGUACGGAGCG [C27A G51A A70G] | ≤ 0.5
27 | GUUCCGUUGGCGUAAUGGUAACGCGUAUCCCUCCUAAGGAGAAGACUGCGCGUUCGAGUCCCGUACGGAACG [C27A G51C] | 0.704
28 | GUUCCGUUGGCGUAAUGGUAACGCGUAUCCCUCCUAAGGAGAAGACUGCGGAUUCGAGUCCCGUACGGAACG [C27A G52A] | 0.619
29 | GUUCCGUUGGCGUAAUGGUAACGCGUAUCCCUCCUAAGGAGAAGACUGCGGUUUAGAGUCCCGUACGGAACG [C27A G52U C55A] | ≤ 0.5
30 | GUUCCGUUGGCGUAAUGGUAACGCGUAUCCCUCCUAAGGAGAAGACUGCGGGUUCAAGUCCCGUACGGAACG [C27A G56A] | 0.707
31 | GUUCCGUUGGCGUAAUGGUAACGCGUAUCCCUCCUAAGGAGAAGACUGCGGGUUCAAGUCCCGUUAGGAACG [C27A G56A A65U C66A] | ≤ 0.5
32 | GUUCCGUUGGCGUAAUGGUAACGCGUAUCCCUCCUAAGGAGAAGACUGCGGGUUCCAGUCCAGUCCGGAACG [C27A G56C C62A A65C] | 0.611
33 | GUUCCGUUGGCGUAAUGGUAACGCGUAUCCCUCCUAAGGAGAAGACUGCGGGUUCGAGUCCCAUACGGAACG [C27A G63A] | 0.88
34 | GUUCCGUUGGCGUAAUGGUAACGCGUAUCCCUCCUAAGGAGAAGACUGCGGGUUCGAGUCCCCUACGCAACG [C27A G63C G68C] | 0.524
35 | GUUCCGUUGGCGUAAUGGUAACGCGUAUCCCUCCUAAGGAGAAGACUGCGGGUUCGAGUCCCGUACGAAACG [C27A G68A] | 0.787
36 | GUUCCGUUGGCGUAAUGGUAACGCGUAUCCCUCCUAAGGAGAAGACUGCGGGUUCGAGUCCCGUACGUAACG [C27A G68U] | 0.805
37 | GUUCCGUUGGCGUAAUGGUAACGCGUAACCCUCCUAAGGAGAAGACUGCGGGUUCGAGUCCCGUACGGAUCG [C27A U28A A70U] | ≤ 0.5
